# Activity calls are given as the source filed them.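 Rule for the calls, unless noted: active = viability at or under a set limit in both replicates, limit being median viability minus 3 SD (cut at about 48% in these data, passing the limit was not always enough); inconclusive = at or under the limit in just one replicate; inactive = at or above the limit in both replicates.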
# Assays:
# [1] = reducers of endogenous Her2 protein level, primary screen, SKBR3 breast tumor cells, AlphaScreen, ATP viability (AID 461;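 active = Her2 level under about 52% in both replicate screens, with viability over 70% of control, limit read from the data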;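 for Her2 level: lower value means less Her2 protein in the cells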;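 for viability: percent of carrier control wells set as 100% viability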); settings: 18-24 h, measured here: SKBR3 viability, ATP luminescence, at 10 µM
# [2] = target: Receptor tyrosine-protein kinase erbB-2 (Homo sapiens) (UniProt P04626); experiment: as above; settings: 18-24 h, at 10 µM, stronger effect = lower value
# [3] = SK-BR-3 cell growth inhibitors, pilot screen, 24 h, human (AID 572;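 active = viability at or below 10% of carrier control in both of two separate runs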;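 note: compound exposure lasted between 18 and 24 h rather than exactly 24 h; 100% = carrier-treated control wells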); settings: SK-BR-3 viability, CellTiter-Glo luminescence, at 10 µM, stronger effect = lower value
# [4] = HUVEC growth inhibition – cell-based, human, primary screen (AID 575;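 active = viability at or below 30% in both replicate assays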;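 note: 100% = median of untreated cell wells with 0.1% DMSO on each plate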); settings: HUVEC proliferation, CellTiter-Glo luminescence, 72 h; at 10 µM; stronger effect = lower value
# In short: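 System – primary HUVEC, no more than 12 passages · Medium – Low-serum (2% FBS) EBM, supplemented · Times – 72 h exposure, 37 °C, 5% CO2, 30 min RT equilibration · Measured by – luminescent ATP assay · Read-out – % viability relative to median vehicle-well signal on each plate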
# [5] = growth inhibitors of H69AR lung tumor, primary screen, human, duplicate replicates (AID 580); settings: H69AR lung tumor cells viability, ATP luminescence, 72 h; at 10 µM; stronger effect = lower value;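 note: 100% = mean luminescence of untreated wells and 0% = no signal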
# [6] = reversal of MRP1-mediated doxorubicin resistance, pilot screen, H69AR cells, doxorubicin co-treatment (AID 601;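 active = viability loss from added drug above about 55%, and viability with drug at most 40%, in both replicates, limit read from the data, passing the limit was not always enough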); settings: CellTiter-Glo, 72 h, at 10 µM; for differential viability (reversal): stronger effect = higher value
# [7] = 384-well plate pilot, post-Golgi transport modulator project, inhibition of yeast transport mutant growth (AID 636; in the data active = inhibition above about 31%); settings: absorbance 615 nm, about 18 h, stronger effect = higher value
# [8] = growth suppression of yeast trafficking mutant, preliminary HTS, modulators of trafficking downstream of Golgi apparatus project, 1536-format plate, OD 615 nm (AID 637; in the data active = inhibition above about 30%); settings: yeast transport mutant growth, absorbance 615 nm, 18 h; stronger effect = higher value
# [9] = H69AR cells + 2 uM doxorubicin, measured here: viability with 2 uM doxorubicin, stronger effect = lower value
# [10] = H69AR cells, compound alone cytotoxicity
# Sequence of Receptor tyrosine-protein kinase erbB-2 (Homo sapiens) (P04626 whole entry, looked up): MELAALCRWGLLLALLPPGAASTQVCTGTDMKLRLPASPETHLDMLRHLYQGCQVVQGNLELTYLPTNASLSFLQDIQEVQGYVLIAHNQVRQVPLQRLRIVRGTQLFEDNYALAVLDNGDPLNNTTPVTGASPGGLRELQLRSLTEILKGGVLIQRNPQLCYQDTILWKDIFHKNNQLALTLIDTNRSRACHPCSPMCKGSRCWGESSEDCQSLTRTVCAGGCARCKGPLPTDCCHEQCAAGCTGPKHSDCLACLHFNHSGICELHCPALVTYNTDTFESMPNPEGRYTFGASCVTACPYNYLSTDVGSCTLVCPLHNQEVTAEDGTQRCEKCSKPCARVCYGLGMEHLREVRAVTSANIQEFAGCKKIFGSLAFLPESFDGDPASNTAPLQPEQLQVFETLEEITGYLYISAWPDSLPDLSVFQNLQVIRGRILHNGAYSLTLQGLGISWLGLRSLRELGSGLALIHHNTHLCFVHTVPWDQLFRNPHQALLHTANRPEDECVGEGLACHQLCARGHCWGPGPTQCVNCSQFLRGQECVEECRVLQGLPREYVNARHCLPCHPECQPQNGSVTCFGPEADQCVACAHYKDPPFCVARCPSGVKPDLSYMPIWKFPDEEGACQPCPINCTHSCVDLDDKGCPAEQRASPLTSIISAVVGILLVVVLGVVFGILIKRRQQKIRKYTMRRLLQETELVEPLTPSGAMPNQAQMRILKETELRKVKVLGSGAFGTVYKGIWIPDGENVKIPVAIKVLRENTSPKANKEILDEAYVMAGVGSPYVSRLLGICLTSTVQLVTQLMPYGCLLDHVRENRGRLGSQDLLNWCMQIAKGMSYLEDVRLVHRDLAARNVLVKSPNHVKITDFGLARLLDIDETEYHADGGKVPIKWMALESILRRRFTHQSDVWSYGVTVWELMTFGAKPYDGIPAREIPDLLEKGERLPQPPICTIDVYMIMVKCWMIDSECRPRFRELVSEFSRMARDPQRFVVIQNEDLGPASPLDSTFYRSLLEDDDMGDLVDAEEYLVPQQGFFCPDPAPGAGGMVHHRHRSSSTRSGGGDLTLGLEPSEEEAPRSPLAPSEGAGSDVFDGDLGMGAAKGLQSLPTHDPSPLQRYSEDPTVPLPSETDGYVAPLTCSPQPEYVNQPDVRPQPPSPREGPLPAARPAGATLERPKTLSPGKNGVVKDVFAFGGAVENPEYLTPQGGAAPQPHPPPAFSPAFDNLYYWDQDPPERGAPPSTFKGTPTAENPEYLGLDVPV
Compound,viability [1] [%],Her2 level [2],viability [3],viability [4],viability [5],differential viability (reversal) ([6]; H69AR cells + 2 uM doxorubicin),"viability [6, 9] [%]","viability [6, 10] [%]",inhibition [7],inhibition [8]
Cc1cnc(C(=O)OCC(=O)Nc2ccc(Cl)cc2Cl)cn1,89.5,100% (inactive),89.5% (inactive),90.5% (inactive),103% (inactive),16.4% (inactive),86.3,103,-8.49% (inactive),2.38% (inactive)
O=C1CCc2nc3sc4c(c3c(=O)n2N1)CCCC4,86.5,100% (inactive),86.5% (inactive),85.9% (inactive),91.3% (inactive),1.12% (inactive),90.2,91.3,-1.05% (inactive),-7.14% (inactive)
COCCSc1ccccc1C(=O)Nc1cc(C)on1,91,90% (inactive),91% (inactive),95.4% (inactive),94.5% (inactive),4.69% (inactive),89.8,94.5,0.39% (inactive),-2.74% (inactive)
CCSc1nnc(NC(=O)C(CC)(C(F)(F)F)C(F)(F)F)s1,79.5,120% (inactive),79.5% (inactive),68.9% (inactive),74% (inactive),0.58% (inactive),73.4,74,0.41% (inactive),33.3% (active)
Cc1ccc(NC(=O)CSc2nnc(Cc3cccn3C)n2-c2ccc(F)cc2)cc1,82.5,78.5% (inactive),82.5% (inactive),84% (inactive),91.9% (inactive),-4.92% (inactive),96.8,91.9,-1.03% (inactive),-4.83% (inactive)
CCNCC(O)COCC(O)CNCC (stereo not given),88.5,86% (inactive),88.5% (inactive),88.3% (inactive),99.7% (inactive),5.55% (inactive),94.2,99.7,-1.03% (inactive),-0.5% (inactive)
CCn1c(=O)cc(OCC(=O)NCCCN2CC(C)CC(C)C2)c2ccccc21 (stereo not given),101,81% (inactive),101% (inactive),81.3% (inactive),74.7% (inactive),-0.8% (inactive),75.5,74.7,-7.24% (inactive),-2.55% (inactive)
COCCCNC(=O)c1ccc2c(c1)OCO2,96.5,93.5% (inactive),96.5% (inactive),89.9% (inactive),89.8% (inactive),-1.48% (inactive),91.3,89.8,-2.76% (inactive),5.74% (inactive)
O=C(CN1C(=O)CSC1=O)Nc1ccc(N2CCOCC2)cc1,96.5,122% (inactive),96.5% (inactive),88.1% (inactive),101% (inactive),5.88% (inactive),94.7,101,1.07% (inactive),16.4% (inactive)
Cc1cc(C(=O)COC(=O)C2COc3ccccc3O2)c(C)n1CC1CCCO1 (stereo not given),82,100% (inactive),82% (inactive),99.4% (inactive),94% (inactive),0.315% (inactive),93.6,94,-0.38% (inactive),-4.5% (inactive)
Cc1ccc(OC(=O)CCC(=O)OCCCC(F)(F)C(F)(F)F)cc1,102,104% (inactive),102% (inactive),91.2% (inactive),94.3% (inactive),3.79% (inactive),90.5,94.3,-1.76% (inactive),-1.64% (inactive)
O=C(O)C1C2CCC(O2)C1C(=O)NCCC1=CCCCC1 (stereo not given),78.5,118% (inactive),78.5% (inactive),34.2% (inactive),57.8% (inactive),-9.07% (inactive),66.8,57.8,0% (inactive),0.5% (inactive)
COc1ccc(C(=O)N2CCN(c3nc4cc(C)ccc4cc3C#N)CC2)c(OC)c1,112,98% (inactive),112% (inactive),88.1% (inactive),85.4% (inactive),-9.04% (inactive),94.5,85.4,-2.73% (inactive),-1.75% (inactive)
CCCN1C2CCCC1CC(NC(=O)c1ccccc1F)C2 (stereo not given),99,96.5% (inactive),99% (inactive),94.2% (inactive),106% (inactive),19.6% (inactive),86,106,-4.93% (inactive),5.4% (inactive)
COc1ccc(OC)c(C2C3=C(CCCC3=O)Nc3c2c(=O)n(C)c(=O)n3C)c1 (stereo not given),106,108% (inactive),106% (inactive),103% (inactive),102% (inactive),-5.08% (inactive),107,102,-2.24% (inactive),-0.33% (inactive)
CCNC(=O)N1c2ccc(OCC)cc2C(C)=CC1(C)C,95.5,99.5% (inactive),95.5% (inactive),106% (inactive),89.3% (inactive),-1.44% (inactive),90.8,89.3,-7.76% (inactive),-1.15% (inactive)
Cc1c(C2Nc3ccccc3NC3=C2C(=O)CC(C)(C)C3)cnn1C (stereo not given),112,107% (inactive),112% (inactive),93% (inactive),89.2% (inactive),0.765% (inactive),88.4,89.2,-4.38% (inactive),-5.87% (inactive)
CN(C)c1ccc(/C(=N\O)c2ccccc2)cc1,98.5,114% (inactive),98.5% (inactive),93.9% (inactive),92.8% (inactive),2.59% (inactive),90.3,92.8,0.13% (inactive),-13.5% (inactive)
COc1ccc(-n2ncc3c(NCCCN4CCOCC4)ncnc32)cc1,102,102% (inactive),102% (inactive),103% (inactive),109% (inactive),4.54% (inactive),104,109,-6.13% (inactive),7.87% (inactive)
COC(=O)c1c(-c2ccc(F)cc2)noc1N,94,97.5% (inactive),94% (inactive),89.4% (inactive),93.3% (inactive),3.79% (inactive),89.5,93.3,-2.97% (inactive),1.33% (inactive)
Clc1ccc(CSc2nnc(Cn3cnc4ccccc43)o2)cc1,74.5,72% (inactive),74.5% (inactive),48.2% (inactive),99.2% (inactive),2.03% (inactive),97.2,99.2,-4.32% (inactive),-1.8% (inactive)
CCN(CC)C(=O)c1sc(NC(=O)c2ccco2)c(C#N)c1C,99.5,103% (inactive),99.5% (inactive),88% (inactive),79.3% (inactive),-7.3% (inactive),86.6,79.3,-4.74% (inactive),-7.26% (inactive)
CN1C(=S)SC(C)(NO)C1(C)C (stereo not given),90,95.5% (inactive),90% (inactive),97% (inactive),104% (inactive),5.95% (inactive),98.4,104,-0.27% (inactive),-9.52% (inactive)
Cc1nn(-c2ccc(F)cc2)c2sc(C(=O)OCC(=O)N3CCC(C)CC3)cc12,93,102% (inactive),93% (inactive),76.8% (inactive),102% (inactive),9.16% (inactive),92.6,102,-3.87% (inactive),-5.81% (inactive)
FC(F)(F)c1cc(-c2ccccc2)nc(N2CCCCC2)n1,101,102% (inactive),101% (inactive),101% (inactive),98.1% (inactive),-3% (inactive),101,98.1,-4.53% (inactive),5.57% (inactive)
CCn1c(SCC(=O)N2CCOCC2)nc2c(c1=O)SC(C)C2 (stereo not given),95,112% (inactive),95% (inactive),97.3% (inactive),88% (inactive),6.23% (inactive),81.7,88,-7.53% (inactive),-4.92% (inactive)
COC(=O)c1ccc(NC(=O)CN2CCN(c3ccc(Cl)cc3)CC2)cc1,96.5,100% (inactive),96.5% (inactive),104% (inactive),96.1% (inactive),-0.5% (inactive),96.6,96.1,0.13% (inactive),12.9% (inactive)
O=c1[nH]cnc2c1C1(CCCC1)Cc1ccccc1-2,95.5,90% (inactive),95.5% (inactive),93.1% (inactive),100% (inactive),11.5% (inactive),88.7,100,-0.26% (inactive),-0.5% (inactive)
Cc1cnc(NC(=O)CSc2nc3ccccc3c(=O)[nH]2)s1,89.5,93.5% (inactive),89.5% (inactive),76.5% (inactive),93.3% (inactive),10.8% (inactive),82.5,93.3,-3.07% (inactive),-6.19% (inactive)
